Laboratory results: ChEMBL document CHEMBL1811853, “Design and evaluation of 3-aminopyrazolopyridinone kinase inhibitors inspired by the natural product indirubin” (Bioorg Med Chem, 2011)

Assays:
[1] = molecular target: Mitogen-activated protein kinase 1 (Homo sapiens) (UniProt P28482); assay: Inhibition of ERK2 at 30 uM by microfluidic mobility shift assay
How it was run: (§1)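 Single-concentration screen, singlicate, 30 uM final (diluted from 1 mM DMSO solutions), fluorescently tagged peptide substrate appropriate to each kinase, ATP at apparent Km for each protein. Phosphorylated and unphosphorylated peptides separated electrophoretically; conversion is the phosphorylated peak area over the sum of both peaks. No-inhibitor and no-ATP controls; H89 reference on each plate.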

[2] = molecular target: Mitogen-activated protein kinase 14 (Homo sapiens, UniProt Q16539); assay: Inhibition of p38alpha at 30 uM by microfluidic mobility shift assay; how it was run: as §1
Mitogen-activated protein kinase 14, sequence (Q16539 whole entry): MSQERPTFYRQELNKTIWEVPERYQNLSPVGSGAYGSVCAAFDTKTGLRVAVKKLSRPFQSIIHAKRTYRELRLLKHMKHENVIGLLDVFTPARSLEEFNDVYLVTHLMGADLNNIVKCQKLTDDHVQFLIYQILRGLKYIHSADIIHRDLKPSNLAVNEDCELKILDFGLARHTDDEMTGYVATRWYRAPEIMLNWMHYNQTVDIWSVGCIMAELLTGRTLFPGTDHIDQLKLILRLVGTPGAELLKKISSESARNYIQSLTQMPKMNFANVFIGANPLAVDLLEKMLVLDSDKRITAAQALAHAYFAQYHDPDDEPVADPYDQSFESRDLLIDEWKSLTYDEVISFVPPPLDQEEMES

[3] = molecular target: Tyrosine-protein kinase Fyn (Homo sapiens, UniProt P06241); assay: Inhibition of FYN at 30 uM by microfluidic mobility shift assay; how it was run: as §1
[4] = molecular target: Mitogen-activated protein kinase 3 (Homo sapiens) (UniProt P27361); assay: Inhibition of ERK1 at 30 uM by microfluidic mobility shift assay; how it was run: as §1
Mitogen-activated protein kinase 3 (Homo sapiens), sequence (P27361 whole entry): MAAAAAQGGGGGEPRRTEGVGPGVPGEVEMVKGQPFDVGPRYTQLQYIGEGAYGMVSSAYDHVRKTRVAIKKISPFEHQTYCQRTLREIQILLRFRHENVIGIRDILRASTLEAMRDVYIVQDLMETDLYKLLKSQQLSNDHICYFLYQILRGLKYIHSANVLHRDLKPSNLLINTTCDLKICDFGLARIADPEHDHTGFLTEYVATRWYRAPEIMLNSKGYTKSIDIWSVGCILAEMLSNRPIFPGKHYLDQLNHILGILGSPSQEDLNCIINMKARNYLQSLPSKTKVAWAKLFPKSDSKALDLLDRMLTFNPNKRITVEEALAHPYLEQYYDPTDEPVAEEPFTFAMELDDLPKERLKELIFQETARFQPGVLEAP

[5] = molecular target: Ribosomal protein S6 kinase alpha-5 (Homo sapiens) (UniProt O75582); assay: Inhibition of MSK1 at 30 uM by microfluidic mobility shift assay; how it was run: as §1
[6] = molecular target: T1, Protein kinase C zeta type (Homo sapiens) (UniProt Q05513); assay: Inhibition of PKCz at 30 uM by microfluidic mobility shift assay; how it was run: as §1
T1 sequence (whole entry): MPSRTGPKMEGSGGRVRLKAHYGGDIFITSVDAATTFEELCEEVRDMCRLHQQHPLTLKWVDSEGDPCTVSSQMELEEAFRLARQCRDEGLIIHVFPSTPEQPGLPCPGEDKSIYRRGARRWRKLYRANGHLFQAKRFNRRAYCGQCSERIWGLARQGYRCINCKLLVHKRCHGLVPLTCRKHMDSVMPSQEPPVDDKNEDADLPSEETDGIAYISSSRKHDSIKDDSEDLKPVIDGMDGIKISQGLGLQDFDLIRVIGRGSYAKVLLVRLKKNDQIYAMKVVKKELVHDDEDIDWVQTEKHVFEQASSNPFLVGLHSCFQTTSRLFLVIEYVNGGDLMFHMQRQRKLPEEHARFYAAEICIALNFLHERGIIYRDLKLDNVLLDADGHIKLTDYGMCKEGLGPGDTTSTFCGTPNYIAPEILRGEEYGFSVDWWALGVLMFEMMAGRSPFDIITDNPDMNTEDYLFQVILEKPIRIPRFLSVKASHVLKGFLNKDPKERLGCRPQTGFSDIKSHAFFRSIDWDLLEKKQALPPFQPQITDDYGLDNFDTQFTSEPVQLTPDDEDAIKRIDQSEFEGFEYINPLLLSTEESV

[7] = molecular target: T2, Aurora kinase A (Homo sapiens) (UniProt O14965); assay: Inhibition of AurA at 30 uM by microfluidic mobility shift assay; how it was run: as §1
T2 sequence (whole entry): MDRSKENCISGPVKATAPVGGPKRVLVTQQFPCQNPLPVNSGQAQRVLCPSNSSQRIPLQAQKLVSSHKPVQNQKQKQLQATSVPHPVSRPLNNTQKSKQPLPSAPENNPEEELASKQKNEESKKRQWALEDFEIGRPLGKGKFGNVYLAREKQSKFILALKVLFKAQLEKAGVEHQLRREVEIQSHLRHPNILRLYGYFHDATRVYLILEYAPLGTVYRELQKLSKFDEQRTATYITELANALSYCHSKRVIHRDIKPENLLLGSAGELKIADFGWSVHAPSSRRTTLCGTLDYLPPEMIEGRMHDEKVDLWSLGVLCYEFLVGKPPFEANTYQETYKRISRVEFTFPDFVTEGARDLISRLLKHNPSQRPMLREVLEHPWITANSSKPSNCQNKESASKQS

[8] = molecular target: MAP kinase-activated protein kinase 2 (Homo sapiens, UniProt P49137); assay: Inhibition of MAPKAPK2 at 30 uM by microfluidic mobility shift assay; how it was run: as §1
MAP kinase-activated protein kinase 2, sequence (P49137 whole entry, looked up): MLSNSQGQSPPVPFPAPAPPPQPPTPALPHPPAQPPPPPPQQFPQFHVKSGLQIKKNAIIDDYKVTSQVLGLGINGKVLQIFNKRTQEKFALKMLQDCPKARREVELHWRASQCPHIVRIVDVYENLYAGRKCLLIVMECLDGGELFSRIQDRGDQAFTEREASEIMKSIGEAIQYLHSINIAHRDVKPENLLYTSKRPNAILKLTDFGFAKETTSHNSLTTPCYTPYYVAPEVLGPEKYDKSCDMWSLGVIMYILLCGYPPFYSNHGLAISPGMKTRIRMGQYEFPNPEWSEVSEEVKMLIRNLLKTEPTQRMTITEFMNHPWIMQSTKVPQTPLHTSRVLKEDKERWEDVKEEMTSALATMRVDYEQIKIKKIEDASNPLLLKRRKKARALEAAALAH

[9] = molecular target: Tyrosine-protein kinase Lck (Homo sapiens, UniProt P06239); assay: Inhibition of LCK at 30 uM by microfluidic mobility shift assay; how it was run: as §1
Tyrosine-protein kinase Lck, sequence (P06239 2-509 limits assumed): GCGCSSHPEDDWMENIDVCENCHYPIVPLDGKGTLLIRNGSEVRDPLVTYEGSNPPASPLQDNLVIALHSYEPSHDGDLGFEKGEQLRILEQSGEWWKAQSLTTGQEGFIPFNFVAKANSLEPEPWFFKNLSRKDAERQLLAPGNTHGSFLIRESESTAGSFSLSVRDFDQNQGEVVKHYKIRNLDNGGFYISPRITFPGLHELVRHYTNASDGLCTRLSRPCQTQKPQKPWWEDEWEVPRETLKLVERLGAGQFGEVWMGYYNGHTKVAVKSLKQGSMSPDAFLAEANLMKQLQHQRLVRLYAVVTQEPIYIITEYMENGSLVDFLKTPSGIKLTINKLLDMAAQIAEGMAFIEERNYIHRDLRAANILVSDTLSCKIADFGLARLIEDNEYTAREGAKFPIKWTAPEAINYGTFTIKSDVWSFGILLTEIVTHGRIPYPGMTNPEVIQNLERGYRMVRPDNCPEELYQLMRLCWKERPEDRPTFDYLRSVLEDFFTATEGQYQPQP

[10] = molecular target: RAC-beta serine/threonine-protein kinase (Homo sapiens) (UniProt P31751); assay: Inhibition of AKT2 at 30 uM by microfluidic mobility shift assay; how it was run: as §1
RAC-beta serine/threonine-protein kinase (Homo sapiens), sequence (P31751 whole entry): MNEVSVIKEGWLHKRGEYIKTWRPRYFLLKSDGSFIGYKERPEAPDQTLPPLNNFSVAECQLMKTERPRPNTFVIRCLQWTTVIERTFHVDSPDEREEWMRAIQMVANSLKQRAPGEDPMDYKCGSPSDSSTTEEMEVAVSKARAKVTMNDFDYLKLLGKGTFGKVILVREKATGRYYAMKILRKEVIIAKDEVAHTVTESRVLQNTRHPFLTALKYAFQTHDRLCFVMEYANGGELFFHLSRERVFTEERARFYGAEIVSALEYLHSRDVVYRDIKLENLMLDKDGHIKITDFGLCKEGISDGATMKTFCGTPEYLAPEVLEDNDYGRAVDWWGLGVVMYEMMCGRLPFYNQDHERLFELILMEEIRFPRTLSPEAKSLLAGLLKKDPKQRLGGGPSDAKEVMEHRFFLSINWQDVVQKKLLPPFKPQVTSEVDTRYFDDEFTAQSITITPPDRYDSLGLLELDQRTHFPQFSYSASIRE

[11] = molecular target: T3, Serine/threonine-protein kinase D2 (Homo sapiens) (UniProt Q9BZL6); assay: Inhibition of PKD2 at 30 uM by microfluidic mobility shift assay; how it was run: as §1
T3 sequence (whole entry): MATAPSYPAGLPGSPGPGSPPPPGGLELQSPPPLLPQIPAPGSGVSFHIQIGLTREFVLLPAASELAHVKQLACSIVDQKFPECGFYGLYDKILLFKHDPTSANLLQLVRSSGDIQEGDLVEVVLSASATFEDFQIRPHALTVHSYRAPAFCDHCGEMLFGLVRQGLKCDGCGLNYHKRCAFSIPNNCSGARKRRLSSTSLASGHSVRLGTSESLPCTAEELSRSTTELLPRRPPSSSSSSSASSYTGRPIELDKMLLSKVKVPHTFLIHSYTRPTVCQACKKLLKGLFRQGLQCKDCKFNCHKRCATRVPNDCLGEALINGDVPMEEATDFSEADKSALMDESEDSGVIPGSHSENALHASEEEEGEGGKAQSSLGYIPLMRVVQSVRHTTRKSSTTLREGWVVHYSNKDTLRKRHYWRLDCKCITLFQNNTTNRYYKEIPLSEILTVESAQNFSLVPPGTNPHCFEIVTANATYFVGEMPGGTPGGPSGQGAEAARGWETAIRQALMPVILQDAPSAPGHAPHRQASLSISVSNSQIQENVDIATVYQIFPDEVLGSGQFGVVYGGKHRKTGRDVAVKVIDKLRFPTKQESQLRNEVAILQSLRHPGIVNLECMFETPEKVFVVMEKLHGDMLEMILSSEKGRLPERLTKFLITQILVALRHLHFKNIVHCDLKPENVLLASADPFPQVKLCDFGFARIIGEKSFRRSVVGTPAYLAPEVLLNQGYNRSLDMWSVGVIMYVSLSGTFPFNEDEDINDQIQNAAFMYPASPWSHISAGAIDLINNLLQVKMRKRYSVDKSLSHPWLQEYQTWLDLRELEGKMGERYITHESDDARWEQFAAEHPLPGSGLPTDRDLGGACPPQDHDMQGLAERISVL

[12] = molecular target: Ribosomal protein S6 kinase alpha-1 (Homo sapiens) (UniProt Q15418); assay: Inhibition of RSK1 at 30 uM by microfluidic mobility shift assay; how it was run: as §1
Ribosomal protein S6 kinase alpha-1 (Homo sapiens), sequence (Q15418 whole entry): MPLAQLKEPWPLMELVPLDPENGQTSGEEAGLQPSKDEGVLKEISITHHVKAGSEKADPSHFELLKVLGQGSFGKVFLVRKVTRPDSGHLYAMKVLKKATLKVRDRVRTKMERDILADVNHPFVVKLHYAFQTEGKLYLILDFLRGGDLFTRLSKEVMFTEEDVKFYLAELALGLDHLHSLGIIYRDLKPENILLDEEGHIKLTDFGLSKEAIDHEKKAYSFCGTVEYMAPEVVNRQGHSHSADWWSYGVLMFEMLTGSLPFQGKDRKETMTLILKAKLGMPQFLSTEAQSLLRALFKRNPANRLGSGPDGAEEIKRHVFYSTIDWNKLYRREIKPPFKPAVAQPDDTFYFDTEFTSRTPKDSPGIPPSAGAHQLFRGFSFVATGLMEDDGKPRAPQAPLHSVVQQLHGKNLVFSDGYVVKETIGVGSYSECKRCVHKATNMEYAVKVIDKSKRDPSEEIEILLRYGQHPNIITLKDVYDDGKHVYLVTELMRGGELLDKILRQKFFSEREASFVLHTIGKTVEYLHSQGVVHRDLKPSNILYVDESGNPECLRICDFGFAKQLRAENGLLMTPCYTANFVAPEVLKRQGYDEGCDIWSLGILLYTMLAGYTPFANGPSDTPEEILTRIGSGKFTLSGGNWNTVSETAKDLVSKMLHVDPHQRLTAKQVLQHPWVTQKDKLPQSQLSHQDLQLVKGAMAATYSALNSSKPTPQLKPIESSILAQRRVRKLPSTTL

[13] = molecular target: Tyrosine-protein kinase ABL1 (Homo sapiens, UniProt P00519); assay: Inhibition of ABL at 30 uM by microfluidic mobility shift assay; how it was run: as §1
Tyrosine-protein kinase ABL1, sequence (P00519 whole entry): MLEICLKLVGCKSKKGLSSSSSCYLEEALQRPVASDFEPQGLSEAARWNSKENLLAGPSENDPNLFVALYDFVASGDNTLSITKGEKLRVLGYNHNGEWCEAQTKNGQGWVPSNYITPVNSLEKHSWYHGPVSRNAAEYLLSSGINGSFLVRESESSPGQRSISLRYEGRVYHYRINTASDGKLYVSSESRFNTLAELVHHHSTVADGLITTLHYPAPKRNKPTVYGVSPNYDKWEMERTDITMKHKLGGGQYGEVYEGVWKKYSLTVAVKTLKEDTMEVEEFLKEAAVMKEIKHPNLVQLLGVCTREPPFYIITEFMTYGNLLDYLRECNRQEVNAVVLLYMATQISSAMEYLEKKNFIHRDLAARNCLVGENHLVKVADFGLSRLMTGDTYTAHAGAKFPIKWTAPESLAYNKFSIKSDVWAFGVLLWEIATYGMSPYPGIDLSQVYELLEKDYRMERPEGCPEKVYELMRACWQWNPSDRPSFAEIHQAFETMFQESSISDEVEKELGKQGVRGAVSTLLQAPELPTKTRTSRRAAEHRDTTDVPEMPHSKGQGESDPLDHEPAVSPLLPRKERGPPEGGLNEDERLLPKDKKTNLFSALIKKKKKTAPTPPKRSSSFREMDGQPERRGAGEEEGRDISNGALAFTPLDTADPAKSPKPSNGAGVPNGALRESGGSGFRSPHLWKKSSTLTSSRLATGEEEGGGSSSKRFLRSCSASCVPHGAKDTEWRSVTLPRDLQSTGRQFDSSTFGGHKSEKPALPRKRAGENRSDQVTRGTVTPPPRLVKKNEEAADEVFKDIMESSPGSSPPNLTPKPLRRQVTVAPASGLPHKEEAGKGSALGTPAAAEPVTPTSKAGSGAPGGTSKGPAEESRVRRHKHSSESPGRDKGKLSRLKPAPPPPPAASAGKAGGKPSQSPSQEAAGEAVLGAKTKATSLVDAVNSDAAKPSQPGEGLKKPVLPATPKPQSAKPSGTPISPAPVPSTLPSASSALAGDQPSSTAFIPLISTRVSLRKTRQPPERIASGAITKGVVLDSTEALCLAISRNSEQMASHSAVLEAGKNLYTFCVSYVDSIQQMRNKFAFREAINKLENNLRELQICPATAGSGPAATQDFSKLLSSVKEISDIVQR

[14] = molecular target: RAC-alpha serine/threonine-protein kinase (Homo sapiens) (UniProt P31749); assay: Inhibition of AKT1 at 30 uM by microfluidic mobility shift assay; how it was run: as §1
RAC-alpha serine/threonine-protein kinase (Homo sapiens), sequence (P31749 whole entry): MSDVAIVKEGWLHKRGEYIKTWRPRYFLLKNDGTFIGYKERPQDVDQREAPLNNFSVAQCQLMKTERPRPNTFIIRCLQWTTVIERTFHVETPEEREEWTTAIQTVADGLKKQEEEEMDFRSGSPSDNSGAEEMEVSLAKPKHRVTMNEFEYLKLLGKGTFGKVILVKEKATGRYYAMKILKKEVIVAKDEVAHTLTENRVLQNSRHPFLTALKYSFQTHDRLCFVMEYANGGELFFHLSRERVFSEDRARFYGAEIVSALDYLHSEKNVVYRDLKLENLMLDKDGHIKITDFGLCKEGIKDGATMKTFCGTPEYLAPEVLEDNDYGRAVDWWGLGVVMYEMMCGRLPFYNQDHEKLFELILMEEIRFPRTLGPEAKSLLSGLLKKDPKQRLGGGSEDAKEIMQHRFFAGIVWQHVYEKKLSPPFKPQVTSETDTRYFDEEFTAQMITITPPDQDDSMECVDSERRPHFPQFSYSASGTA

[15] = molecular target: Glycogen synthase kinase-3 beta (Homo sapiens) (UniProt P49841); assay: Inhibition of GSK3B at 30 uM by microfluidic mobility shift assay; how it was run: as §1
Glycogen synthase kinase-3 beta (Homo sapiens), sequence (P49841 whole entry, looked up): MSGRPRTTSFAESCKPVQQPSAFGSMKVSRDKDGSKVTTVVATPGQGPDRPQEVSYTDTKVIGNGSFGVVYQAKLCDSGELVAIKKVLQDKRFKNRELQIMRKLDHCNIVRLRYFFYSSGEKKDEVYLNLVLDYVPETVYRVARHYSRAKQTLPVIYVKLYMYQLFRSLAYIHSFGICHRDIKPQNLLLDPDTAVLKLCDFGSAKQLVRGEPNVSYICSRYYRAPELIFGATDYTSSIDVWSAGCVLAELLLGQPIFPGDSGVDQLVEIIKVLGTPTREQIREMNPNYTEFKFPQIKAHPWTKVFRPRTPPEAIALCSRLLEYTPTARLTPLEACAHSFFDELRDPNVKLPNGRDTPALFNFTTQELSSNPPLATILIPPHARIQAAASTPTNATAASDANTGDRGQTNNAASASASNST

Compound | inhibition [1] | inhibition [2] | inhibition [3] | inhibition [4] | inhibition [5] | inhibition [6] | inhibition [7] | inhibition [8] | inhibition [9] | inhibition [10] | inhibition [11] | inhibition [12] | inhibition [13] | inhibition [14] | inhibition [15]
COc1cccc(-c2cc3c(c(N)nn3C)c(=O)[nH]2)c1 | 22% | 2% | 23% | 19% | 2% | 6% | 17% | 47% | 22% | 1% | 25% | 22% | 21% | -5% | 61%
CC(=O)Nc1nn(C)c2cc(-c3ccc(N4CCN(C)CC4)cc3)[nH]c(=O)c12 | 4% | 3% | 15% | 3% | 0% | 6% | 15% | 5% | 10% | -1% | 13% | 16% | 20% | 4% | -3%
COC(=O)CCc1c(C)[nH]c(=O)c2c(N)nn(C)c12 | 5% | -1% | 7% | 10% | 7% | 14% | 9% | 11% | 9% | 3% | 5% | -5% | 11% | 5% | 17%
COCCNc1nc(-c2ccccc2)cc2c1c(N)nn2C | 0% | 2% | 0% | 3% | 0% | 20% | 10% | 2% | 9% | -1% | 1% | -3% | -7% | 8% | 3%
CN1CCN(c2ccc(-c3cc4nn(-c5ccccc5)c(N)c4c(=O)[nH]3)cc2)CC1 | 7% | 85% | 99% | 0% | 12% | 23% | 66% | 4% | 100% | 10% | 15% | 19% | 99% | 3% | 12%
Nc1n[nH]c2cc(-c3ccccn3)[nH]c(=O)c12 | 12% | 17% | 54% | 11% | 35% | 3% | 38% | 41% | 56% | 8% | 33% | 24% | 40% | 2% | 60%
COc1ccc(-c2cc3c(c(N)nn3C)c(=O)[nH]2)cc1 | 16% | 5% | 56% | 28% | 9% | -3% | 33% | 51% | 46% | -8% | 36% | 18% | 53% | 9% | 81%
Nc1n[nH]c2c3c([nH]c(=O)c12)CCCC3 | 6% | -4% | 11% | 5% | 1% | -5% | 12% | 5% | 7% | -1% | -7% | -9% | 0% | -3% | 23%
COc1cccc(-c2cc3[nH]nc(N)c3c(=O)[nH]2)c1 | 15% | 10% | 42% | 20% | 49% | -1% | 49% | 56% | 48% | 2% | 17% | 20% | 44% | 4% | 58%
Nc1n[nH]c2cc(-c3ccncc3)[nH]c(=O)c12 | 38% | 1% | 28% | 57% | 29% | 10% | 43% | 37% | 37% | 4% | 29% | 22% | 28% | 2% | 95%
Nc1c2c(=O)[nH]c(-c3ccccc3)cc2nn1-c1ccccn1 | 0% | 7% | 41% | 2% | -4% | -3% | 37% | 6% | 15% | 0% | 16% | 5% | 33% | 10% | 41%
COc1ccccc1-c1cc2nn(-c3ccccc3)c(N)c2c(=O)[nH]1 | 13% | 68% | 77% | 21% | 7% | 4% | 7% | -1% | 72% | 0% | 20% | 3% | 86% | 15% | 3%
